Laboratory results: ChEMBL document CHEMBL1135442, “6-Chloropyridazin-3-yl derivatives active as nicotinic agents: synthesis, binding, and modeling studies” (J Med Chem, 2002)

assay: Inhibition of [3H]cytisine binding to rat cerebral cortical membrane neuronal Nicotinic acetylcholine receptor
Procedure, shortened: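 Rat cerebral cortical membranes, thawed, washed, resuspended in Tris-HCl 50 mM buffer with NaCl 120, KCl 5, MgCl2 1, CaCl2 2.5 mM (pH 7.4 at 4 °C), centrifuged 45000g 20 min. 150-200 µg protein incubated with 0.7 nM [3H]-(-)-cytisine and varied test concentrations, 75 min at 4 °C, triplicate. Nonspecific binding defined with 10 µM (-)-nicotine. Ki values reported.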

SMILES	Ki
CN1CCN(c2ccc(Cl)nn2)CC1	14 nM
Clc1ccc(N2CCNCC2)nn1	32 nM
C[N+]1(C)C2CCC1CN(c1ccc(Cl)nn1)C2	2.3 nM
CN1CCCN(c2ccc(Cl)nn2)CC1	220 nM
C[N+]1(C)CCCN(c2ccc(Cl)nn2)CC1	120 nM
Clc1ccc(N2CC3CCC(C2)N3)nn1	4.1 nM
Clc1ccc(N2CCCNCC2)nn1	1.5 nM
CN1C2CCC1CN(c1ccc(Cl)nn1)C2	39 nM
